# From ChEMBL document CHEMBL2203085, “Modification of a promiscuous inhibitor shifts the inhibition from γ-secretase to FLT-3” (Bioorg Med Chem Lett, 2012)
# pIC50: −log10 of the molar value.
# Key:
# Gamma-secretase = assay: Inhibition of gamma secretase in human H4 cells expressing APP695 assessed as inhibition of Abeta42 production after 20 to 24 hrs by liquid phase electrochemiluminescence assay; type: cell-based
# Procedure, shortened: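 Aβ42 generation in H4 APP#9 cells was quantified by a previously described liquid-phase electrochemiluminescence (LPECL) assay of the Aβ42 isoform as the read-out of γ-secretase inhibition.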
# H4 [1] = assay: Cytotoxicity against human H4 cells at 40 uM; type: cell-based; conditions: h4, 40 µM
# Procedure, shortened: (§1)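 H4 APP#9 cells were used for cell-based toxicity testing, and toxicity was scored as yes or no at each concentration tested.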
# H4 [2] = assay: Cytotoxicity against human H4 cells at 80 uM; type: cell-based; conditions: h4, 80 µM; procedure, shortened: as §1
# H4 [3] = assay: Cytotoxicity against human H4 cells at 160 uM; type: cell-based; conditions: h4, 160 µM; procedure, shortened: as §1
# [4] = target: Serine/threonine-protein kinase 26 (Homo sapiens) (UniProt Q9P289); assay: Inhibition of human recombinant MST4 using Ulight-TM- PKC as substrate assessed as residual activity at 1 uM after 30 mins relative to staurosporine
# Procedure, shortened: (§2)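 Part of a 50-kinase panel screen at a single concentration. Residual activity is given as percent of control specific activity, calculated as (measured specific activity/control specific activity) × 100, with staurosporine as the control. The kinase-specific details are in the supplementary data.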
# [5] = target: Serine/threonine-protein kinase PLK1 (Homo sapiens) (UniProt P53350); assay: Inhibition of human recombinant PLK1 using Ulight-FLGFTYVAP as substrate assessed as residual activity at 1 uM after 60 mins relative to staurosporine; procedure, shortened: as §2
# [6] = target: Serine/threonine-protein kinase Nek2 (Homo sapiens) (UniProt P51955); assay: Inhibition of human recombinant NEK2 expressed in insect cells using Ulight-FLGFTYVAP as substrate assessed as residual activity at 1 uM after 60 mins relative to staurosporine; procedure, shortened: as §2
# [7] = target: Serine/threonine-protein kinase Chk1 (Homo sapiens) (UniProt O14757); assay: Inhibition of human recombinant CHK1 expressed in insect cells using CKRREILSRRPSYRK as substrate assessed as residual activity at 1 uM after 30 mins relative to staurosporine; procedure, shortened: as §2
# Chain of Serine/threonine-protein kinase Chk1 (Homo sapiens) (O14757 whole entry): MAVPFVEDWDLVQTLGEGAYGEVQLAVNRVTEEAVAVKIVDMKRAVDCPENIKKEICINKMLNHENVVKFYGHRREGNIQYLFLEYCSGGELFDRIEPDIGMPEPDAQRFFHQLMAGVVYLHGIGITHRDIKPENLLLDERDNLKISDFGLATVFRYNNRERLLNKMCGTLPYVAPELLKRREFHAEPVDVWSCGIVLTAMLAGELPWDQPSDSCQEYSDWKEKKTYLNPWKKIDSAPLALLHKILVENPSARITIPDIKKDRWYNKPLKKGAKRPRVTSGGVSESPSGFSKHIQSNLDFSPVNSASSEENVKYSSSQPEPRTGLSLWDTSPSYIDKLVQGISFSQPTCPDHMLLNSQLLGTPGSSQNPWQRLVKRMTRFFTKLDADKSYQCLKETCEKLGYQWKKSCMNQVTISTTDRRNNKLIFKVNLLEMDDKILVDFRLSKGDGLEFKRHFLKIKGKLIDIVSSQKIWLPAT
# [8] = target: Hepatocyte growth factor receptor (Homo sapiens) (UniProt P08581); assay: Inhibition of human recombinant cMET expressed in insect cells using Ulight-CAGAGAIETDKEYYTVKD as substrate assessed as residual activity at 1 uM after 60 mins relative to staurosporine
# Procedure, shortened: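 Single-point kinase-panel screen at 1 µM test concentration. Specific activity was measured and expressed as percent of the staurosporine control, calculated as (measured specific activity / control specific activity) × 100.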
# [9] = target: Fibroblast growth factor receptor 3 (Homo sapiens) (UniProt P22607); assay: Inhibition of human recombinant FGFR3 using Ulight-CAGAGAIETDKEYYTVKD as substrate assessed as residual activity at 1 uM after 90 mins relative to staurosporine; procedure, shortened: as §2
# H4 [10] = assay: Selectivity ratio of IC50 for gamma secretase in human H4 cells to IC50 for human recombinant FLT3; type: cell-based
# [11] = target: Protein kinase C beta type (Homo sapiens) (UniProt P05771); assay: Inhibition of human recombinant PKCbeta2 using CKRREILSRRPSYRK as substrate assessed as residual activity at 1 uM after 15 mins relative to staurosporine; procedure, shortened: as §2
# [12] = target: 3-phosphoinositide-dependent protein kinase 1 (Homo sapiens) (UniProt O15530); assay: Inhibition of human recombinant PDK1 expressed in insect cells using Ulight-FLGFTYVAP as substrate assessed as residual activity at 1 uM after 90 mins relative to staurosporine; procedure, shortened: as §2
# Chain of 3-phosphoinositide-dependent protein kinase 1 (Homo sapiens) (O15530 whole entry): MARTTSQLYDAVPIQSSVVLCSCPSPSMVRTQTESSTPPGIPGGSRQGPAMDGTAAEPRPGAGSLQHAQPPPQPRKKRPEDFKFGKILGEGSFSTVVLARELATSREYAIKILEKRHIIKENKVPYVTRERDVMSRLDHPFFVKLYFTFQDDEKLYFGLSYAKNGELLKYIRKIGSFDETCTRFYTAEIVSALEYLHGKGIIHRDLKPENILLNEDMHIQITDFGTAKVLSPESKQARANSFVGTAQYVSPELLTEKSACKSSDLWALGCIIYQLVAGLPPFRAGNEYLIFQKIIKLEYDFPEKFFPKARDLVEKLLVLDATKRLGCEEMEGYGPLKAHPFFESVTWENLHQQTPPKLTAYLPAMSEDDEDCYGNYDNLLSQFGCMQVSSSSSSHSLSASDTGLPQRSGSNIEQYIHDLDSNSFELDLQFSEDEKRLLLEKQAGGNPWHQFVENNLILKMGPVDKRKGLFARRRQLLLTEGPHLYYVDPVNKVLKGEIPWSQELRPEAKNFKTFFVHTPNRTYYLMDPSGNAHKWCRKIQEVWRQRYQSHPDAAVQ
# [13] = target: Tyrosine-protein kinase JAK3 (Homo sapiens) (UniProt P52333); assay: Inhibition of human recombinant JAK3 using Ulight-CAGAGAIETDKEYYTVKD as substrate assessed as residual activity at 1 uM after 60 mins relative to staurosporine; procedure, shortened: as §2
# [14] = target: Fibroblast growth factor receptor 2 (Homo sapiens) (UniProt P21802); assay: Inhibition of human recombinant FGFR2 using Ulight-CAGAGAIETDKEYYTVKD as substrate assessed as residual activity at 1 uM after 15 mins relative to staurosporine; procedure, shortened: as §2
# Chain of Fibroblast growth factor receptor 2 (Homo sapiens) (P21802 22-821 limits assumed): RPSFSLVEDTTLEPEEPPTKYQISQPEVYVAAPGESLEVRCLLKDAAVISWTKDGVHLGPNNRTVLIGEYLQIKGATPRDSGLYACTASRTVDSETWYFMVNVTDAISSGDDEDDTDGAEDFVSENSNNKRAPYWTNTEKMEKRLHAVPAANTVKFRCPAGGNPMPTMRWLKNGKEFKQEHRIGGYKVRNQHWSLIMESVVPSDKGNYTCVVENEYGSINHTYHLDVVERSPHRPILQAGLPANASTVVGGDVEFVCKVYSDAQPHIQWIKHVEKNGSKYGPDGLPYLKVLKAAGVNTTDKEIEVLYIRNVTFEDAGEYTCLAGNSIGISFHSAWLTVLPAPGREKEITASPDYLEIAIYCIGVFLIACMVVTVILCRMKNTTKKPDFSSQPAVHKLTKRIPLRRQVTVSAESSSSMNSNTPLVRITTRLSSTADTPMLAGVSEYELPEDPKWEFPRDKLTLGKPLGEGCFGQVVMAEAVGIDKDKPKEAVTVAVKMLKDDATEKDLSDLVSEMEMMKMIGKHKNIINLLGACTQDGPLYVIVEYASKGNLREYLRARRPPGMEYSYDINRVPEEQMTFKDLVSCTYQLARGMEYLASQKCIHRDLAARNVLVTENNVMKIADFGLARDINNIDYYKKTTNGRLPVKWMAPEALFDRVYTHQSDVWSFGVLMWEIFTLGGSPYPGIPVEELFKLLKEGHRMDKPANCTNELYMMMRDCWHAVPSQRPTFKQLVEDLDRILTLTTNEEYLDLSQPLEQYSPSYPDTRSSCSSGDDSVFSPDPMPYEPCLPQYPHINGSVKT
# [15] = target: Epidermal growth factor receptor (Homo sapiens) (UniProt P00533); assay: Inhibition of human recombinant EGFR expressed in insect cells using Ulight-CAGAGAIETDKEYYTVKD as substrate assessed as residual activity at 1 uM after 15 mins relative to staurosporine; procedure, shortened: as §2
# [16] = target: Serine/threonine-protein kinase PAK 4 (Homo sapiens) (UniProt O96013); assay: Inhibition of human recombinant PAK4 expressed in insect cells using Ulight-RRRSLLE as substrate assessed as residual activity at 1 uM after 30 mins relative to staurosporine; procedure, shortened: as §2
# Chain of Serine/threonine-protein kinase PAK 4 (Homo sapiens) (O96013 whole entry, looked up): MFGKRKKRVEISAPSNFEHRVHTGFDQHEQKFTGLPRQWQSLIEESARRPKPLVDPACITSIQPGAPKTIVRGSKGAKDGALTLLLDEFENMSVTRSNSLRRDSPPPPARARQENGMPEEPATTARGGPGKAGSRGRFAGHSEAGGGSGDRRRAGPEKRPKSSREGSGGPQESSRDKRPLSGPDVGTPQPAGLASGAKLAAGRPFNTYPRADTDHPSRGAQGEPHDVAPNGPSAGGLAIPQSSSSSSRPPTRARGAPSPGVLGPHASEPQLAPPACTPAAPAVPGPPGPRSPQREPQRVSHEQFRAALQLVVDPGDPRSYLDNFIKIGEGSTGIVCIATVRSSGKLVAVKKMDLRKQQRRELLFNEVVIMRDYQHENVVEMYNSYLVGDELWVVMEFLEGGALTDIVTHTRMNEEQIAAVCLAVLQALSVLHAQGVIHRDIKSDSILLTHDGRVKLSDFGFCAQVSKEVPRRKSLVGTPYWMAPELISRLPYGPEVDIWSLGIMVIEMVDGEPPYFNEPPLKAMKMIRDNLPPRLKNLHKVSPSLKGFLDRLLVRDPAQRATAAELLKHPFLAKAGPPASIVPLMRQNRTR
# [17] = target: Inhibitor of nuclear factor kappa-B kinase subunit alpha (Homo sapiens) (UniProt O15111); assay: Inhibition of human recombinant IKKalpha expressed in Sf21 cells using + Ulight-IkappaB-alpha as substrate assessed as residual activity at 1 uM after 30 mins relative to staurosporine; procedure, shortened: as §2
# [18] = target: Glycogen synthase kinase-3 beta (Homo sapiens) (UniProt P49841); assay: Inhibition of human recombinant GSK3beta using Ulight-CFFKNIVTPRTPPPSQGK-amide as substrate assessed as residual activity at 1 uM after 90 mins relative to staurosporine; procedure, shortened: as §2
# Chain of Glycogen synthase kinase-3 beta (Homo sapiens) (P49841 whole entry, looked up): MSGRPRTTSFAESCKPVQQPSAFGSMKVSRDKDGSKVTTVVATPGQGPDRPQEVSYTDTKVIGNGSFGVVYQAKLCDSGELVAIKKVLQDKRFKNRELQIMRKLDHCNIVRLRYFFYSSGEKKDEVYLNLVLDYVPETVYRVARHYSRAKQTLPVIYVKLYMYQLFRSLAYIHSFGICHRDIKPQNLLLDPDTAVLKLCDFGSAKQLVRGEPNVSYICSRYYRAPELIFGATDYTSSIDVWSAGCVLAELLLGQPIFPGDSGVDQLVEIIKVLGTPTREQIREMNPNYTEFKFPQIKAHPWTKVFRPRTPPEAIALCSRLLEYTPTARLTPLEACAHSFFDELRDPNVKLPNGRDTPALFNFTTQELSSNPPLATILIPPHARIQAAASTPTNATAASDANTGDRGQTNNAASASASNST
# [19] = target: Glycogen synthase kinase-3 alpha (Homo sapiens) (UniProt P49840); assay: Inhibition of human recombinant GSK3alpha using Ulight-CFFKNIVTPRTPPPSQGK-amide as substrate assessed as residual activity at 1 uM after 60 mins relative to staurosporine; procedure, shortened: as §2
# Chain of Glycogen synthase kinase-3 alpha (Homo sapiens) (P49840 2-483 limits assumed): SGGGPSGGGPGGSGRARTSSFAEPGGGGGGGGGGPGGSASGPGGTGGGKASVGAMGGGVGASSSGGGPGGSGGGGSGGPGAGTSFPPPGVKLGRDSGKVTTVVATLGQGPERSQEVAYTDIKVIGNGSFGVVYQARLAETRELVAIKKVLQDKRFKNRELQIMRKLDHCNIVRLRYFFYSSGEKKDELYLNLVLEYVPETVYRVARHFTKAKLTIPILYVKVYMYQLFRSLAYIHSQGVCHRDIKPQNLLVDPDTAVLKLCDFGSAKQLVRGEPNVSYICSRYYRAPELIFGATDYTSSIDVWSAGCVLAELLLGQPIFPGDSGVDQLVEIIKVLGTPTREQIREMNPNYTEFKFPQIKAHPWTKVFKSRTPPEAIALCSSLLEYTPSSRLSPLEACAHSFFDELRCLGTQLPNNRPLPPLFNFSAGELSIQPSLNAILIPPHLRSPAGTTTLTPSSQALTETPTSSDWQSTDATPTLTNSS
# [20] = target: Serine/threonine-protein kinase Sgk1 (Homo sapiens) (UniProt O00141); assay: Inhibition of human recombinant SGK1 using Ulight-RRRSLLE as substrate assessed as residual activity at 1 uM after 30 mins relative to staurosporine; procedure, shortened: as §2
# Chain of Serine/threonine-protein kinase Sgk1 (Homo sapiens) (O00141 whole entry): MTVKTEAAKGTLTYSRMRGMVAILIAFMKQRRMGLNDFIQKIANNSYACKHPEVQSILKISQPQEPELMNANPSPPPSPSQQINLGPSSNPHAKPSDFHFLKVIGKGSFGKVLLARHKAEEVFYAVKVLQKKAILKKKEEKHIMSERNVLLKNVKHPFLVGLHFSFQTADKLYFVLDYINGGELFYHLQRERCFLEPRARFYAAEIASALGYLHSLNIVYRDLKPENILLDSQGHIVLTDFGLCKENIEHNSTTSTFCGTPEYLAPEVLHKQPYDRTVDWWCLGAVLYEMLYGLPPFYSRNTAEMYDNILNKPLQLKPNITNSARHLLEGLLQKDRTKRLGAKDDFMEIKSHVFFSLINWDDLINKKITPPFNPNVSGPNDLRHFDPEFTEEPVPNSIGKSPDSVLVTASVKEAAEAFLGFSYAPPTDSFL
# [21] = target: Receptor-type tyrosine-protein kinase FLT3 (Homo sapiens) (UniProt P36888); assay: Inhibition of human recombinant FLT3 expressed in insect cells using Ulight-CAGAGAIETDKEYYTVKD as substrate assessed as residual activity at 1 uM after 90 mins relative to staurosporine; procedure, shortened: as §2
# [22] = target: Mitogen-activated protein kinase 1 (Homo sapiens) (UniProt P28482); assay: Inhibition of human recombinant ERK2 expressed in Escherichia coli using Ulight-CFFKNIVTPRTPPPSQGK-amide as substrate assessed as residual activity at 1 uM after 15 mins relative to staurosporine; procedure, shortened: as §2
# Chain of Mitogen-activated protein kinase 1 (Homo sapiens) (P28482 whole entry): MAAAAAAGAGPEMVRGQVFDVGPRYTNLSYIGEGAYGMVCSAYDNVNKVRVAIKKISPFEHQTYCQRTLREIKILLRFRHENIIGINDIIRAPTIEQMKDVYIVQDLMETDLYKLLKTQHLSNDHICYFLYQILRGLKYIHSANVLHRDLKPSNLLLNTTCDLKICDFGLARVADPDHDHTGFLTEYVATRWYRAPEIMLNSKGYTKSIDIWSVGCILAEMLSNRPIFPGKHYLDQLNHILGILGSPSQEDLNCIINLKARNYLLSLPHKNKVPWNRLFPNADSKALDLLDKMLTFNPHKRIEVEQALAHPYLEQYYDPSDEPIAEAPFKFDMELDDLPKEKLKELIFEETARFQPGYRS
# [23] = target: RAC-alpha serine/threonine-protein kinase (Homo sapiens) (UniProt P31749); assay: Inhibition of human recombinant AKT1 expressed in insect cells using CKRREILSRRPSYRK as substrate assessed as residual activity at 1 uM after 60 mins relative to staurosporine; procedure, shortened: as §2
# Chain of RAC-alpha serine/threonine-protein kinase (Homo sapiens) (P31749 whole entry): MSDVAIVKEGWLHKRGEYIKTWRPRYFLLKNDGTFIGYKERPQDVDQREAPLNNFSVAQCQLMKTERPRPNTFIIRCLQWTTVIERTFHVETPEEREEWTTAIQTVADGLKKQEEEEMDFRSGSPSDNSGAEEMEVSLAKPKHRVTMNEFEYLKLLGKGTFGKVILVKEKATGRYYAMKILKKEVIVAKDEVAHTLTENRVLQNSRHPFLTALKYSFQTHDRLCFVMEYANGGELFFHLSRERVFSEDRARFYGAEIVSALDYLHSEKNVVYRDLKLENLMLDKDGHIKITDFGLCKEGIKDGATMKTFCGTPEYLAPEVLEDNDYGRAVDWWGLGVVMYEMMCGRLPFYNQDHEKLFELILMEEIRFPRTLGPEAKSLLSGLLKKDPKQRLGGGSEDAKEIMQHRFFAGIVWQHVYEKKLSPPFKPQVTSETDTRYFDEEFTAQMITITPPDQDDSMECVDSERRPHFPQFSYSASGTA
# [24] = target: Ephrin type-B receptor 4 (Homo sapiens) (UniProt P54760); assay: Inhibition of human recombinant EPHB4 expressed in insect cells using Ulight-TK peptide as substrate assessed as residual activity at 1 uM after 90 mins relative to staurosporine; procedure, shortened: as §2
# Danio rerio = organism: Danio rerio; assay: Toxicity against zebra fish embryo assessed as developmental delay at 20 uM incubated from 4 hrs to 48 hrs post fertilization by microscopic analysis; type: organism-based; conditions: zebrafish, in vivo
# Procedure, shortened: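 Zebrafish embryos were collected and kept in E2 medium at 28 °C. Compound was added at 4–5 hpf at 5 or 20 µM alongside untreated controls. Phenotypes were compared with controls at 48 hpf.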
# [25] = target: Dual specificity mitogen-activated protein kinase kinase 6 (Homo sapiens) (UniProt P52564); assay: Inhibition of human recombinant MKK6 using inactive p38alpha as substrate assessed as residual activity at 1 uM after 10 mins relative to staurosporine; procedure, shortened: as §2
# Chain of Dual specificity mitogen-activated protein kinase kinase 6 (Homo sapiens) (P52564 whole entry): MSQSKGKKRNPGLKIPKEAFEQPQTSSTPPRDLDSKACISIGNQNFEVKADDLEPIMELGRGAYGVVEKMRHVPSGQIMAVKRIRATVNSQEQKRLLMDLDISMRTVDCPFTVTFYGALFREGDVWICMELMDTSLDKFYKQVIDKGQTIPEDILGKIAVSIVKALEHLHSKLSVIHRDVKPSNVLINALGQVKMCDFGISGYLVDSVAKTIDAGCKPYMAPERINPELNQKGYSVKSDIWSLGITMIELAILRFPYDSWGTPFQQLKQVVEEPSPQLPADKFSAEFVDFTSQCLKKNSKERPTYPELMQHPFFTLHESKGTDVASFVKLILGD
# [26] = target: Serine/threonine-protein kinase MARK1 (Homo sapiens) (UniProt Q9P0L2); assay: Inhibition of human recombinant MARK1 using Ulight-RRRSLLE as substrate assessed as residual activity at 1 uM after 30 mins relative to staurosporine; procedure, shortened: as §2
# [27] = target: Aurora kinase A (Homo sapiens) (UniProt O14965); assay: Inhibition of human recombinant Aurora A expressed in Sf21 cells using Ulight-RRRSLLE as substrate assessed as residual activity at 1 uM after 15 mins relative to staurosporine; procedure, shortened: as §2
# [28] = target: Cyclin-dependent kinase 2/cyclin A (Homo sapiens) (UniProt P24941+P20248+P78396); assay: Inhibition of human recombinant CDK2/cyclin A using Ulight-CFFKNIVTPRTPPPSQGK-amide as substrate assessed as residual activity at 1 uM after 30 mins relative to staurosporine; type: protein-complex assay; procedure, shortened: as §2
# Homo sapiens = organism: Homo sapiens; assay: Inhibition of human recombinant PKA expressed in Escherichia coli using Ulight-RRRSLLE as substrate assessed as residual activity at 1 uM after 10 mins relative to staurosporine; procedure, shortened: as §2
# H4 [29] = assay: Cytotoxicity against human H4 cells at 20 uM; type: cell-based; conditions: h4, 20 µM; procedure, shortened: as §1
# H4 [30] = assay: Cytotoxicity against human H4 cells at 10 uM; type: cell-based; conditions: h4, 10 µM; procedure, shortened: as §1
compound,measurement,setting,value
O=C1Nc2ccc(Cl)cc2/C1=C/c1cc(Br)c(O)c(Br)c1,pIC50,Gamma-secretase,4.82
same,Activity,H4 [1],Non-toxic
Cn1c2ccccc2c2cc(/C=C3\C(=O)Nc4ccc(Cl)cc43)ccc21,Activity,H4 [2],Non-toxic
same,pIC50,Gamma-secretase,4.70
CCCCOc1ccc(/C=C2\C(=O)Nc3ccc(Cl)cc32)cc1,pIC50,Gamma-secretase,< 4.40
same,Activity,H4 [1],Non-toxic
CN(C)CCOc1ccc(/C=C2\C(=O)Nc3ccc(Cl)cc32)cc1,pIC50,Gamma-secretase,5.12
same,Activity,H4 [1],Non-toxic
O=C1Nc2ccc(Cl)cc2/C1=C/c1ccc(OCCCc2nnn[nH]2)cc1,pIC50,Gamma-secretase,4.75
same,Activity,H4 [1],Toxic
CCN(CC)CCOc1ccc(/C=C2\C(=O)Nc3ccc(Cl)cc32)cc1OC,pIC50,Gamma-secretase,4.94
same,Activity,H4 [1],Toxic
COc1ccc(/C=C2\C(=O)Nc3ccc(Cl)cc32)cc1,pIC50,Gamma-secretase,< 4.40
same,Activity,H4 [1],Non-toxic
COc1cc(/C=C2\C(=O)Nc3ccc(Cl)cc32)ccc1OCCCC#N,pIC50,Gamma-secretase,< 3.80
same,Activity,H4 [3],Non-toxic
O=C1Nc2ccc(Cl)cc2/C1=C/c1ccc(OCCN2CCOCC2)cc1,pIC50,Gamma-secretase,4.95
same,Activity,H4 [1],Non-toxic
O=C1Nc2ccc(Cl)cc2/C1=C/c1ccc(OCCCCl)cc1,pIC50,Gamma-secretase,5.33
same,Activity,H4 [1],Toxic
N#Cc1ccc(COc2ccc(/C=C3\C(=O)Nc4ccc(Cl)cc43)cc2)cc1,pIC50,Gamma-secretase,4.56
same,Activity,H4 [1],Non-toxic
CCN(CC)CCOc1ccc(/C=C2\C(=O)Nc3ccc(Cl)cc32)cc1,Activity,[4],104%
same,Activity,[5],100%
same,Activity,[6],107%
same,Activity,[7],95.8%
same,Activity,[8],97.2%
same,Activity,[9],92.9%
same,Ratio IC50,H4 [10],1000
same,pIC50,Gamma-secretase,4.75
same,Activity,[11],99.4%
same,Activity,[12],107%
same,Activity,[13],67.3%
same,Activity,[14],100%
same,Activity,[15],102%
same,Activity,[16],101%
same,Activity,[17],104%
same,Activity,[18],97%
same,Activity,[19],104%
same,Activity,[20],96%
same,Activity,[21],14.7%
same,Activity,[22],101%
same,Activity,[23],101%
same,Activity,[24],102%
same,Activity,Danio rerio,Toxic
same,Activity,[25],101%
same,Activity,[26],99.6%
same,Activity,[27],99.6%
same,Activity,[28],93.5%
same,Activity,Homo sapiens,98.7%
COc1cc(/C=C2\C(=O)Nc3ccc(Cl)cc32)ccc1S(C)(=O)=O,pIC50,Gamma-secretase,5.14
same,Activity,H4 [29],Toxic
COc1cc(OCCN(C)C)ccc1/C=C1\C(=O)Nc2ccc(Cl)cc21,pIC50,Gamma-secretase,5.00
same,Activity,H4 [1],Non-toxic
O=C1Nc2ccc(Cl)cc2/C1=C/c1ccc(O)cc1,pIC50,Gamma-secretase,4.32
same,Activity,H4 [1],Non-toxic
COc1cc(/C=C2\C(=O)Nc3ccc(Cl)cc32)ccc1OCCN(C)C,pIC50,Gamma-secretase,4.94
same,Activity,H4 [1],Toxic
CN(C)c1ccc(/N=N/c2ccc(/C=C3\C(=O)Nc4ccccc43)cc2)cc1,Activity,H4 [2],Non-toxic
same,pIC50,Gamma-secretase,< 4.10
Cn1c2ccccc2c2cc(/C=C3\C(=O)Nc4ccccc43)ccc21,Activity,H4 [2],Toxic
same,pIC50,Gamma-secretase,4.56
COc1cc(/C=C2\C(=O)Nc3ccc(Cl)cc32)ccc1-n1cnc(C)c1,Activity,H4 [2],Toxic
same,pIC50,Gamma-secretase,5.17
Cc1cn(-c2ccc(Oc3ccc(/C=C4\C(=O)Nc5ccc(Cl)cc54)cc3)cc2)cn1,pIC50,Gamma-secretase,5.27
same,Activity,H4 [30],Toxic
N#CCCCOc1ccc(/C=C2\C(=O)Nc3ccc(Cl)cc32)cc1,pIC50,Gamma-secretase,< 4.40
same,Activity,H4 [1],Toxic
N#Cc1cccc(COc2ccc(/C=C3\C(=O)Nc4ccc(Cl)cc43)cc2)c1,pIC50,Gamma-secretase,< 4.40
same,Activity,H4 [1],Non-toxic
COC(=O)c1ccc(COc2ccc(/C=C3\C(=O)Nc4ccc(Cl)cc43)cc2)cc1,pIC50,Gamma-secretase,4.41
same,Activity,H4 [1],Non-toxic
